The source made the active and inactive calls. No cut-off for these calls is given here.
Assays:
[1] = biological target: T1, Beta 1,3 N-acetylglucosaminyltransferase (Neisseria meningitidis) (UniProt Q8KHG4); experiment: Ratio of Vmax to Km for Neisseria meningitidis beta1,3-N-acetylglucosaminyltransferase LgtA assessed as enzyme catalyzed glycosylation using lactose as substrate after 2 to 30 mins by SAMDI analysis
T1 sequence (whole entry): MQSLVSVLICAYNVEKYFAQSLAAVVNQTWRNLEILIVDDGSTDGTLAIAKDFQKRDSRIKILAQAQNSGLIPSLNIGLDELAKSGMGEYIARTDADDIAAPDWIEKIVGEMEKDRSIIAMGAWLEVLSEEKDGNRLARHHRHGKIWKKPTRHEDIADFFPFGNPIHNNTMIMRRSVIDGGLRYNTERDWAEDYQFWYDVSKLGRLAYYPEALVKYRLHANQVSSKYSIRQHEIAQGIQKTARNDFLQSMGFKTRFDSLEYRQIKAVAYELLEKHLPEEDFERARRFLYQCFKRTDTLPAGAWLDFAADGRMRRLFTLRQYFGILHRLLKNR
In short: (§1)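 Solution-phase reactions: LgtA with lactose azide acceptor (10 mM) and UDP-sugar donor at five concentrations (1–10 mM), 30 °C. Sets stopped at 12 time points. Aliquots mixed with copper bromide and DIPEA and immobilized on monolayer islands (20 min). Yield comes from product/substrate SAMDI peak intensities. Initial velocities are slopes of linear fits of yield vs time. Apparent Km and Vmax are taken from a reciprocal plot.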

[2] = biological target: T1, Beta 1,3 N-acetylglucosaminyltransferase (Neisseria meningitidis); experiment: Activity of Neisseria meningitidis beta1,3-N-acetylglucosaminyltransferase LgtA assessed as enzyme catalyzed glycosylation using self-assembled monolayers having lactoside as acceptor at 2 mM after 5 to 120 mins by SAMDI MS assay
In short: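 Gold islands (2 mm) carry a monolayer of lactose (10% density) with tri(ethylene glycol) groups. Each donor analog (2 mM) is mixed with LgtA in assay buffer, applied to an island, and incubated in a humidified chamber at 30 °C. Times were 5, 10, 15, 20, 30, 40, 60 and 120 min. Arrays were rinsed with water and ethanol, matrix was applied, and relative glycosylation product was read by SAMDI MS.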

[3] = substrate: CC(=O)N[C@H]1[C@@H](OP(=O)(O)OP(=O)(O)OC[C@H]2O[C@@H](n3ccc(=O)[nH]c3=O)[C@H](O)[C@@H]2O)O[C@H](CO)C[C@@H]1O; experiment: (§2) Activity of Neisseria meningitidis beta1,3-N-acetylglucosaminyltransferase LgtA assessed as enzyme catalyzed glycosylation using lactose as substrate after 2 to 30 mins by SAMDI analysis; in short: as §1
[4] = substrate: CCC(=O)N[C@H]1[C@@H](OP(=O)(O)OP(=O)(O)OC[C@H]2O[C@@H](n3ccc(=O)[nH]c3=O)[C@H](O)[C@@H]2O)O[C@H](CO)[C@@H](O)[C@@H]1O; experiment: as §2; in short: as §1
[5] = substrate: CC(=O)N[C@H]1[C@@H](OP(=O)(O)OP(=O)(O)OC[C@H]2O[C@@H](n3ccc(=O)[nH]c3=O)[C@H](O)[C@@H]2O)O[C@H](C)[C@H](O)[C@@H]1O; experiment: as §2; in short: as §1
[6] = substrate: CC(=O)N[C@H]1[C@@H](OP(=O)(O)OP(=O)(O)OC[C@H]2O[C@@H](n3ccc(=O)[nH]c3=O)[C@H](O)[C@@H]2O)O[C@H](C)[C@@H](O)[C@@H]1O; experiment: as §2; in short: as §1

Molecule: CC(=O)N[C@@H]1[C@H](OP(=O)(O)OP(=O)(O)OC[C@H]2O[C@@H](n3ccc(=O)[nH]c3=O)[C@H](O)[C@@H]2O)O[C@@H](CO)[C@H](O)[C@H]1O (stereo in doubt; 1)
- Vmax/Km [1]: 1.15 min⁻¹

Molecule: CC(=O)N[C@H]1[C@@H](OP(=O)(O)OP(=O)(O)OC[C@H]2O[C@@H](n3ccc(=O)[nH]c3=O)[C@H](O)[C@@H]2O)O[C@H](CO)C[C@@H]1O
- Vmax/Km [1]: 0.029 min⁻¹

Molecule: CCC(=O)N[C@H]1[C@@H](OP(=O)(O)OP(=O)(O)OC[C@H]2O[C@@H](n3ccc(=O)[nH]c3=O)[C@H](O)[C@@H]2O)O[C@H](CO)[C@@H](O)[C@@H]1O
- Vmax/Km [1]: 0.005 min⁻¹

Molecule: CC(=O)N[C@H]1[C@@H](OP(=O)(O)OP(=O)(O)OC[C@H]2O[C@@H](n3ccc(=O)[nH]c3=O)[C@H](O)[C@@H]2O)O[C@H](C)[C@H](O)[C@@H]1O
- Vmax/Km [1]: 0.038 min⁻¹

Molecule: CC(=O)N[C@H]1[C@@H](OP(=O)(O)OP(=O)(O)OC[C@H]2O[C@@H](n3ccc(=O)[nH]c3=O)[C@H](O)[C@@H]2O)O[C@H](C)[C@@H](O)[C@@H]1O
- Vmax/Km [1]: 0.259 min⁻¹
- Activity [2]: Active

Molecule: [N-]=[N+]=NCC(=O)N[C@H]1[C@@H](OP(=O)(O)OP(=O)(O)OC[C@H]2O[C@@H](n3ccc(=O)[nH]c3=O)[C@H](O)[C@@H]2O)O[C@H](CO)[C@@H](O)[C@@H]1O
- Activity [2]: inactive

Molecule: CC(=O)N[C@@H]1[C@H](OP(=O)(O)OP(=O)(O)OC[C@H]2O[C@@H](n3ccc(=O)[nH]c3=O)[C@H](O)[C@@H]2O)O[C@@H](CO)[C@H](O)[C@H]1O (stereo in doubt; 8)
- Vmax/Km [1]: 0.065 min⁻¹

B1: Beta 1,3 N-acetylglucosaminyltransferase (Neisseria meningitidis), Q8KHG4 (protein)
chain: T1 sequence (whole entry)
- Km [3]: 3.28 mM
- Vmax [3]: 0.097 mM/min
- Km [4]: 21.1 mM
- Vmax [4]: 0.11 mM/min
- Km [5]: 3.05 mM
- Vmax [5]: 0.115 mM/min
- Km [6]: 1.32 mM
- Vmax [6]: 0.343 mM/min
